Bioassay records: PubChem BioAssay, The Scripps Research Institute Molecular Screening Center
rCAG RNA binder: binders of r(CAG) RNA repeats, primary screen, biochemical, fluorescence; AID 651821, 2012; inhibition, % at 3 µM; hit rate 1.3% among 370,000; r(CAG) RNA repeat, TO-PRO-1 dye displacement fluorescence;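 active = inhibition above the plate cutoff, the mean of all test compounds on that plate plus 3 SD, cut at about 35% in these data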;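 also: 0% = DMSO alone and 100% = 100 µM mitoxantrone as full dye displacement; higher means more dye released from RNA so lower well fluorescence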
HCV NS3 hel inh: inhibitors of HCV NS3 helicase, primary screen, biochemical, Cy5 molecular beacon fluorescence; AID 1800, 2009; Hepatitis C virus NS3 helicase; hit rate 0.56% among 290,000; inhibition, % at 10.9 µM; NS3 helicase DNA unwinding;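 active = inhibition above the mean of all tested compounds plus 3 SD, set per campaign, cut at about 35% in these data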;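 also: 0% = DMSO wells and 100% = thioflavine S control wells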
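assay system = NS3 helicase fragment of HCV | buffer or medium = MOPS pH 6.5, MgCl2, DTT, Tween20, BSA | timing = 60 min unwinding reaction at 25 °C after ATP addition | signal = Cy5 beacon fluorescence read at start and 1 h | read-out basis = % inhibition of unwinding | control set = low DMSO, high thioflavine S at 110 µM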
TAAR1 agonist: human TAAR1 agonists, primary screen, Fluo-8 calcium fluorescence, CHO RD-HGA16 cells; vehicle wells 0%, saturating PEA agonist 100%; activation, % at 3 µM; hit rate 0.99% among 360,000; Trace amine-associated receptor 1 (Homo sapiens), Q96RJ0;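 active = activation above the mean activation of all test compounds in the run plus 3 SD, cut at about 38% in these data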
Target sequence (Q96RJ0 whole entry, looked up): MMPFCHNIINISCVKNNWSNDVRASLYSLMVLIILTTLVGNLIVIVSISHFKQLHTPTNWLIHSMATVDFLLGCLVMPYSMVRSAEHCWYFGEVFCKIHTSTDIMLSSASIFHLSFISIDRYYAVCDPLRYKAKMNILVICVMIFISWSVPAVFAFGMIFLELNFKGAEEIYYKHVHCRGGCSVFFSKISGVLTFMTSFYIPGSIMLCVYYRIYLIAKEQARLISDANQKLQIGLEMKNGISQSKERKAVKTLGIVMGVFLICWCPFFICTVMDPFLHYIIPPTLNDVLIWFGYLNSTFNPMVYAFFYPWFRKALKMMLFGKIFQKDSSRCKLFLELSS
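Test system: RD-HGA16 (CHO) cells co-expressing Gα16 and hTAAR1 | Doses: Single dose, 3 µM | Schedule: 17-24 h seeding, 75 min 37 °C dye, 30 min RT | Evaluation: % activation from peak over basal fluorescence ratio, DMSO-to-PEA scaled | Technique: Kinetic Fluo-8 calcium fluorescence | Benchmarks: Low control DMSO, high control PEA (EC100)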
TAAR1 antagonist: human TAAR1 antagonists, primary screen, Fluo-8 calcium fluorescence, CHO RD-HGA16 cells. inhibition, % at 3 µM. hit rate 1.5% among 360,000. antagonist. Trace amine-associated receptor 1 (Homo sapiens), Q96RJ0;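 active = inhibition above a per-plate cutoff, the mean inhibition of test compounds on that plate plus 3 SD, cut at about 49% in these data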;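 also: 0% = DMSO plus EC80 beta-PEA response and 100% = DMSO alone without agonist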
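Assay system: RD-HGA16 CHO cells with stable hTAAR1 and Gα16 / Reagent: EC80 β-phenethylamine stimulus / Doses: 3 µM, single point / Timing: dye loading 75 min at 37 °C, then 30 min room temperature / Measured by: Fluo-8 intracellular calcium dye fluorescence, real-time kinetic reads / Controls: vehicle wells and EC80 agonist wells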
HCV core dimer: inhibitors of HCV core protein dimerization, primary screen, biochemical, TR-FRET, high-throughput; inhibition, % at 5 µM; TR-FRET GST/Flag-core106 dimerization, 1536-well; hit rate 0.33% among 300,000;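 active = inhibition above the mean of all tested compounds plus 3 SD, set per screening campaign, cut at about 45% in these data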
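Assay system – GST-tagged and Flag-tagged HCV core protein residues 1-106 · Quantity – core106 proteins, GST 13.5 nM and Flag 17 nM · Benchmarks – unlabelled core106 and no-GST-core106 wells · Read-out basis – percent inhibition of core106 dimerization signal · Detection – time-resolved FRET, ex 340 nm, em 617 and 671 nm · Schedule – 4 h at 22.5 °C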
TAAR1 nonsel count: nonselective antagonists in TAAR1 counter-screen cells, counter-screen for hTAAR1 antagonist project, cell-based, fluorescence, calcium | shares compounds with TAAR1 antagonist | counterscreen cell line, antagonist mode | inhibition, % at 3 µM | hit rate 77% among 2,400 | AID 651780, 2012; in the data active = inhibition above about 22%;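 also: CHO-Ga16 host cells stimulated with ATP at an EC80 level; 0% = agonist EC80 plus vehicle and 100% = vehicle without agonist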
TAAR1 ant conf: human TAAR1 antagonists, retest of hits, confirmation, cell-based, fluorescence; AID 651785, 2012; TAAR1-expressing cells, fluorescence antagonist read-out; shares compounds with TAAR1 antagonist; hit rate 40% among 2,400; inhibition, % at 3 µM; in the data active = inhibition above about 49%;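 also: CHO-Ga16 host cells challenged with agonist PEA near its EC80; 0% = agonist at EC80 plus vehicle and 100% = vehicle with no agonist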
Ga16 ag counter: calcium activation in Ga16-expressing cells, counter-screen for TAAR1 antagonist project, cell-based, fluorescence; shares compounds with TAAR1 antagonist; agonist counterscreen; activation, % at 3 µM; hit rate 18% among 2,400; in the data active = activation above about 12%;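 also: 0% = vehicle wells and 100% = saturating stimulus response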
TAAR1 ag count: TAAR1 activation by candidate antagonists – cell-based, fluorescence, counter-screen for TAAR1 antagonist project. shares compounds with TAAR1 antagonist. hTAAR1 cell line, agonist mode. activation, % at 3 µM. hit rate 2% among 2,400; in the data active = activation above about 37%;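 also: CHO cells stably expressing TAAR1 with calcium dye readout; 0% = DMSO vehicle and 100% = full agonist response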
* hit, by the source's call; · = no result shown. In the library only some 3.7% were active in any assay of this set; here they are far more common.

SMILES	rCAG RNA binder	HCV NS3 hel inh	TAAR1 agonist	TAAR1 antagonist	HCV core dimer	TAAR1 nonsel count	TAAR1 ant conf	Ga16 ag counter	TAAR1 ag count
CCc1noc(C)c1C(=O)Nc1nc(-c2ccc(NC(C)=O)cc2)cs1	-3.5	·	17.7	69.7*	0.2	28.9*	48.1	21.8*	30.6
C=CC[C@@H](CC(=O)N[C@H](CO)Cc1ccccc1)C(=O)N[C@H](COC(=O)[C@@H](CC=C)Cc1ccc(F)cc1)Cc1c[nH]c2ccccc12	0.8	·	28.2	85.8*	·	38.1*	51.5*	5.3	15.3
COC(=O)[C@]12C[C@H](CC(=O)NCc3cccs3)C(=O)N(Cc3ccc(Cl)cc3Cl)C1=C[C@H](C1CCCC1)O[C@@H]2C	7.9	·	·	·	·	·	·	·	·
CCOC(=O)c1c(C)[nH]c(C(=O)CN2C(=O)NC(C)(C)C2=O)c1C	0.1	·	4.4	-30.2	·	·	·	·	·
COC(=O)N1C[C@H](Oc2ncccn2)[C@H]2C[C@@H]1c1ccccc1O2	1.9	·	3.2	-35.4	·	·	·	·	·
CCN(CC)S(=O)(=O)c1ccc(/C(O)=C(\C#N)c2nc3ccccc3n2C)cc1	1.0	-0.1	34.6	63.4*	10.8	35.1*	48.8*	12.6*	14.1
COc1ccc(NC(=O)CN2C(=O)S/C(=C/c3cccn3-c3ccc(C(=O)O)cc3)C2=O)cc1	24.0	-1.4	-1.3	-8.5	·	·	·	·	·
Cc1ccccc1-c1cc(=O)c2c(O)cccc2o1	-1.8	·	16.3	11.6	9.4	·	·	·	·
CC(C)(C)NC(=O)COC(=O)c1c2c(nc3ccccc13)CCC2	17.3	10.8	8.4	60.1*	53.3*	26.8*	40.7	6.9	5.7
O=C(/C=C/c1cc([N+](=O)[O-])ccc1OC(F)F)Nc1cccc(OC(F)F)c1	-2.7	-4.8	4.9	74.8*	1.5	34.0*	65.4*	6.7	4.2
Cc1ccccc1CN1CCCCC(NC(=O)c2ccc3ccccc3c2)C1=O (configuration not stated)	2.1	·	·	·	·	·	·	·	·
COc1ccccc1NC(=S)N1CCc2cc(OC)c(OC)cc2C1	-0.7	-3.8	0.0	4.2	-5.8	·	·	·	·
Cn1c(=O)c(=O)n(C)c2cc(S(=O)(=O)N3CCN(CCO)CC3)ccc21	3.7	·	·	·	·	·	·	·	·
C=CCn1c(=O)/c(=C/c2ccc(Cl)cc2)s/c1=C(/C#N)c1nnc2n1CCCCC2	0.3	-1.2	13.2	49.5*	11.8	26.8*	32.4	7.8	2.0
O=C(C(=O)N1CCC(CNS(=O)(=O)c2ccc(C(F)(F)F)cc2)CC1)c1cccs1	2.1	·	6.8	-6.0	·	·	·	·	·
CC(C)=N/N=C1/NC(=O)C(c2ccccc2)S1 (configuration not stated)	22.9	·	33.6	54.9*	·	7.0	0.4	6.6	7.8
CCC[C@@H](/C=C/C(=O)OC(C)(C)C)Sc1ccc(OC)cc1	-0.8	·	·	·	·	·	·	·	·
Cc1ccccc1NC(=O)C1CCCN(S(=O)(=O)c2cccc3cccnc23)C1 (configuration not stated)	2.3	0.4	13.4	54.4*	1.6	20.4	39.5	7.4	6.6
COc1ccccc1CNc1nc(NCc2cccs2)nc2ccsc12	2.7	·	34.8	76.3*	·	61.9*	80.3*	34.4*	48.8*
COc1ccc(NC(=O)Nc2cccc3ccccc23)c(OC)c1	-1.0	1.4	23.6	59.4*	-2.7	18.5	42.4	3.2	4.2
O=C(Nc1ccc(N2CCN(C(=O)c3ccco3)CC2)cc1)c1ccc2c(c1)OCO2	-3.5	2.6	8.2	11.9	-1.4	·	·	·	·
COc1ccc(C(=O)NCCc2c[nH]c3ccccc23)cc1[N+](=O)[O-]	-2.5	2.0	15.3	63.1*	-9.6	27.1*	48.4	10.5	8.6
O=C(NCCN1C(=O)S/C(=C\c2ccccc2)C1=O)c1cc(S(=O)(=O)N2CCOCC2)c(Cl)cc1Cl	9.4	1.4	25.5	78.3*	13.4	50.4*	70.0*	19.4*	18.1
COc1ccccc1N1CCN(C(=O)c2ccc(-c3nc4ccccc4s3)o2)CC1	5.3	·	1.5	54.3*	·	22.0*	35.1	3.3	-1.2
COc1ccc(-c2cc(C(=O)OCC(=O)N3CCCC3)c3ccccc3n2)cc1	1.0	-21.0	6.4	15.3	5.4	·	·	·	·
SMILES	rCAG RNA binder	HCV NS3 hel inh	TAAR1 agonist	TAAR1 antagonist	HCV core dimer	TAAR1 nonsel count	TAAR1 ant conf	Ga16 ag counter	TAAR1 ag count
COc1ccc(CCNC(=O)c2cccc(S(=O)(=O)N3CCCCC3)c2)cc1	-0.8	-0.5	2.8	-22.2	-1.9	·	·	·	·
CCOC(=O)C(=CNc1ccccc1Cl)C(=O)OCC	-4.9	1.3	10.3	-56.0	·	·	·	·	·
COc1ccc(OC)c(NC(=O)C2CCCN(S(=O)(=O)c3cccc4cccnc34)C2)c1 (configuration not stated)	3.4	-4.1	11.6	60.4*	2.1	23.5*	39.6	8.7	6.7
O=C(NC1=NC2(C=C3CCCCC3n3c(=O)n(-c4ccccc4)c(=O)n32)CN1CC1CC1)c1ccccc1 (configuration not stated)	22.9	·	·	·	·	·	·	·	·
COC(=O)C1CN(Cc2ccc(OC)cc2)CCS(=O)(=O)N1Cc1ccc(F)cc1 (configuration not stated)	2.0	·	·	·	·	·	·	·	·
CCOc1cccc(C(=O)Nc2ccc(NC(=O)c3ccccc3)c(C)c2)c1	-1.8	-0.8	-1.1	-12.9	6.7	·	·	·	·
CC(C)(C)c1ccc(OCC(=O)NNC(=O)CCc2ccccc2)cc1	-4.1	-3.0	4.8	-5.1	-0.8	·	·	·	·
Cc1ccc(-n2c(-c3cnccn3)n[nH]c2=S)c(Br)c1	1.3	2.6	-3.1	104.3*	-4.0	8.0	-6.3	6.8	7.8
CC1CCCN(c2ccc(C(=O)Nc3ccc4c(c3)OCO4)cc2[N+](=O)[O-])C1 (configuration not stated)	12.1	-2.3	0.0	70.2*	1.6	24.7*	72.5*	7.2	7.5
C=CCC[C@@H](Cc1ccc(F)cc1)C(=O)OC[C@H](Cc1c[nH]c2ccccc12)NC(=O)[C@H](CC=C)CC(=O)NCCO	-5.1	·	21.8	75.2*	·	30.4*	41.9	6.9	6.6
CCSc1nnc(-c2ccccc2NC(=O)CC)c(=O)[nH]1	-3.2	-1.6	0.9	-7.5	-1.9	·	·	·	·
C#CCNC(=O)C[C@@H]1C(=O)N(CC=C)C2=CCCCC[C@]21C(=O)OC	5.5	·	·	·	·	·	·	·	·
N#Cc1ccc(NC(=O)OC2CC3CC2[C@H]2CCCCN2[C@H]3Cc2ccccc2)cc1 (some centres not stated)	7.4	·	·	·	·	·	·	·	·
